Legend:
[1] = target: T1, Coagulation factor XIII A chain (Homo sapiens) (UniProt P00488); experiment: Irreversible inhibition of human factor XIIIa using peptidic FRET-quenched probe A101 as substrate assessed as observed binding constant by fluorescence based assay
T1 sequence (whole entry): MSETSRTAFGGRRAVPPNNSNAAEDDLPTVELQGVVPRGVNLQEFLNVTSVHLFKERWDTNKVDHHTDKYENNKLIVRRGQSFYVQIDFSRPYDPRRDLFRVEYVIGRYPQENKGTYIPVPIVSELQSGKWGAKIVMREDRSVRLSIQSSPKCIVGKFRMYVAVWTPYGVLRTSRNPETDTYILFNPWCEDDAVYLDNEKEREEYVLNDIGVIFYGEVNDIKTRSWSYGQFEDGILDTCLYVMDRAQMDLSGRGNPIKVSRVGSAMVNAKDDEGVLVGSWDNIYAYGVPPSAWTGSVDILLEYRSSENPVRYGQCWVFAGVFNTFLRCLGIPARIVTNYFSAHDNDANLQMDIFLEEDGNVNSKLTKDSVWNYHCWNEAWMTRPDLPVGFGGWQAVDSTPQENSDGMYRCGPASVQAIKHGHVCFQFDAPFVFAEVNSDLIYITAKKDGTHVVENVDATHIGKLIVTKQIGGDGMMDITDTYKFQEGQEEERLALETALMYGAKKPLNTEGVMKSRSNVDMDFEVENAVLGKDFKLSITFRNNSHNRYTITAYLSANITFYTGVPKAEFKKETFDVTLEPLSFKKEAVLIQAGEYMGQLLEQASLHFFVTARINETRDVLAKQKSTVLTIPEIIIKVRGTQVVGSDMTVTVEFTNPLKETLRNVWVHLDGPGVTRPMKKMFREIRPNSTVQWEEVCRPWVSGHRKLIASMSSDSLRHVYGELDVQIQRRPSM

[2] = target: T2, Protein-glutamine gamma-glutamyltransferase 6 (Homo sapiens) (UniProt O95932); experiment: Irreversible inhibition of human TG6 using Cbz-Glu-(gamma-p-nitrophenylester)Gly (AL5) as substrate assessed as substrate hydrolysis by measuring observed binding constant incubated for 60 mins by colorimetric assay
T2 sequence (whole entry): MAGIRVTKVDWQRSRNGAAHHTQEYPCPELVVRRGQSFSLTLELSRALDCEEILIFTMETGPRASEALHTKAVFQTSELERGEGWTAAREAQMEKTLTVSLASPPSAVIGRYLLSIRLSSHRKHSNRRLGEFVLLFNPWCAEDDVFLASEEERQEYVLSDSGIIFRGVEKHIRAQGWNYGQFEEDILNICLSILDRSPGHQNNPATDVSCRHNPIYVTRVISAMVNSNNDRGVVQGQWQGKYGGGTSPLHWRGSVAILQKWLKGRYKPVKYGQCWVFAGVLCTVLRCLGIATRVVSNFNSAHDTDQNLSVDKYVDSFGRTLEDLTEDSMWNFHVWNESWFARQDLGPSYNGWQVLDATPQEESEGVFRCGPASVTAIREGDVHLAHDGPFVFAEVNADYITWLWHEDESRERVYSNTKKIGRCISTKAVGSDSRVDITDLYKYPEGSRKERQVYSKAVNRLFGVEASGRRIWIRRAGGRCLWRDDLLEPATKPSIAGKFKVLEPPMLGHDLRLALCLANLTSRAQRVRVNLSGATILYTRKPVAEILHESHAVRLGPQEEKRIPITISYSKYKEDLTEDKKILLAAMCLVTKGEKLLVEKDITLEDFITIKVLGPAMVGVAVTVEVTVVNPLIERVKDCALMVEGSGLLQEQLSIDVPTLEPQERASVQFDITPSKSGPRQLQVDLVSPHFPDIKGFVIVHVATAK

[3] = Ratio of Kinact/Ki for inhibition of human tissue transglutaminase assessed as substrate hydrolysis to corrected second order rate constant (K2 corrected) for GSH reactivity in aqueous buffer assessed as GSH adduct formation; type: physicochemical
[4] = target: T3, Protein-glutamine gamma-glutamyltransferase (Homo sapiens) (UniProt P21980); experiment: Irreversible inhibition of human recombinant tissue transglutaminase expressed in Escherichia coli using Cbz-Glu-(gamma-p-nitrophenylester)Gly (AL5) as substrate assessed as substrate hydrolysis by measuring Kinact/Ki ratio incubated for 20 mins by colorimetric analysis
T3 sequence (whole entry): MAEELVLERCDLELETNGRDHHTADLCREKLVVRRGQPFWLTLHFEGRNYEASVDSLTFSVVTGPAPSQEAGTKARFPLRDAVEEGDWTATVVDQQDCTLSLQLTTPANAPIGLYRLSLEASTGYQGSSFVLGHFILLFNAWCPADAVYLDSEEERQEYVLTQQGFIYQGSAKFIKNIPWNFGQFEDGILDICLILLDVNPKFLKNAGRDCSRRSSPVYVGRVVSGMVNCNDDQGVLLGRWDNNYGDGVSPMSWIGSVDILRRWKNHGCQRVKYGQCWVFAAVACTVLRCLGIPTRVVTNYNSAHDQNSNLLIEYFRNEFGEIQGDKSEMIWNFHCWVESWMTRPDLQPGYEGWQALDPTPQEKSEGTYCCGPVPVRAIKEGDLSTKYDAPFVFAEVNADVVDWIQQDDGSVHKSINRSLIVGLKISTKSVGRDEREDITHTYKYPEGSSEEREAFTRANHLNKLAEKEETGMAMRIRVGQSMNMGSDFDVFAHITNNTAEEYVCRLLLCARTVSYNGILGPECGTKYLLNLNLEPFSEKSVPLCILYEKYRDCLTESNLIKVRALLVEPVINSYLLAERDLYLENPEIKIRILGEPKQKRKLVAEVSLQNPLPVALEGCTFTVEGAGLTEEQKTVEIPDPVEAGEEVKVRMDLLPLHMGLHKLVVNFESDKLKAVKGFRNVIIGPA

[5] = target: T3, Protein-glutamine gamma-glutamyltransferase (Homo sapiens); experiment: Inhibition of human recombinant tissue transglutaminase expressed in Escherichia coli using Cbz-Glu-(gamma-p-nitrophenylester)Gly (AL5) as substrate assessed as substrate hydrolysis by measuring Kinact incubated for 20 mins by colorimetric analysis
[6] = target: T3, Protein-glutamine gamma-glutamyltransferase (Homo sapiens); experiment: Irreversible inhibition of human recombinant tissue transglutaminase expressed in Escherichia coli using Cbz-Glu-(gamma-p-nitrophenylester)Gly (AL5) as substrate assessed as substrate hydrolysis by measuring Kinact/Ki ratio by linear regression analysis
Procedure, shortened: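 For TG2/AL5 under Kitz–Wilson conditions (100 μM AL5, pH 6.9 MOPS, 25 °C, 405 nm), kinact/KI was taken from simple linear regression of kobs against corrected inhibitor concentration at the lowest inhibitor concentrations.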

[7] = target: T4, Protein-glutamine gamma-glutamyltransferase (Homo sapiens, UniProt P21980); experiment: Irreversible inhibition of human recombinant tissue transglutaminase expressed in Escherichia coli using Cbz-Glu-(gamma-p-nitrophenylester)Gly (AL5) as substrate assessed as substrate hydrolysis by measuring KI incubated for 20 mins by colorimetric analysis
T4 sequence (P21980 whole entry): T3 sequence (whole entry)

Row | K [1] [min⁻¹] | K [2] [min⁻¹] | Ratio [3] | Ratio [4] | Kinact [5] [min⁻¹] | Ratio [6] | Ki [7] [nM] | Compound
1 | 0.051 | 0.02 | – | – | – | – | – | C=CC(=O)NCC(=O)N1CCN(C(=O)C23CC4CC(CC(C4)C2)C3)CC1
2 | 0.013 | – | 5.437 | 8050 10^3/M/min | 1.23 | 4540 10^3/M/min | 150 | O=C(CCl)NCC(=O)N1CCN(C(=O)C23CC4CC(CC(C4)C2)C3)CC1
